# Measurements published in PMC9574760 (Food Chemistry: Molecular Sciences, 2022).
# Ends that are not written are not given here.
# Assays:
# elastase [1] = target: T1, elastase (Sus scrofa, UniProt P00772); conditions: bovine elastin peptides; ref Liu, Su, Zhou, Zhang, Zheng, & Zhao, 2018; cited from earlier work
# porcine pepsin = test: In vitro simulated gastric digestion stability, RP-HPLC; format: in vitro ADME; conditions: pig, simulated gastric fluid with porcine pepsin, pH 2
# How it was run: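 Test peptide was digested with […] porcine pepsin at pH 2.0 ([…] KCl-HCl) and an enzyme:substrate ratio of 1:30 (w/w). Digestion ran 2 h at 37℃, shaking at 170 rpm. Enzyme was inactivated in boiling water for 10 min and the digest centrifuged at 6000 × g for 15 min. Peptide before and after digestion was compared by C18 RP-HPLC with water/0.1 % TFA and acetonitrile/0.1 % TFA, 1.0 mL/min, 220 nm detection; triplicate.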
# elastase [2] = target: T1, elastase; test: Elastase inhibition test; format: biochemical
# How it was run: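 Elastase from the commercial supply; test compound in 50 mM Tris-HCl, pH 8.0. The 1 mM substrate solution and the sample (buffer for the negative control) were mixed and A410 was read. Then 100 mU/mL elastase was added and incubated 5 min at 25℃, stopped with 2 M HCl, and A410 was read again. EGCG reference at 0.5 mg/mL; three independent experiments.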
# T1 sequence (P00772 27-266): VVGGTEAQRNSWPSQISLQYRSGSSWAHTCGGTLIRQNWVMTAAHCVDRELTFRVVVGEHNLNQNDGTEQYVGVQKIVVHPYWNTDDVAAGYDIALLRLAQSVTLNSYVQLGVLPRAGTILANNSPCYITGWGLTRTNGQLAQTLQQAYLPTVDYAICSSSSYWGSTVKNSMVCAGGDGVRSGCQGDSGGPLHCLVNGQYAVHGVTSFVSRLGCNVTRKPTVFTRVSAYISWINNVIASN
Substance,elastase inhibitory activity (in words) (elastase [1]),"remaining at 2 h, 1 mg/mL (porcine pepsin) [%]",IC50 (elastase [2]) [µM]
GLGPGVG,weakly active,,
GLPY,most active,,
GPGGVGAL,weakly active,,
"FFVPF [FFVPF, Phe-Phe-Val-Pro-Phe]",,87.5 ± 1.24,715
